An excerpt weighted towards active compounds, which were near 3.4% of everything screened.
MEKK2 WT-MEK5 = raises or lowers MEK5 binding to wildtype human MEKK2 PB1 domain; Q9Y2U5; bead flow cytometry, Alexa488-MEK5 binding to MEKK2 WT; actives lie on both sides; binding response (% of control), % at 10 µM; 290,000 tested, 1.1% active; in the data active = binding response below about 67% or above about 130%
IMP-1 inhibitor = blocks Pseudomonas aeruginosa IMP-1 metallo-beta-lactamase. purified IMP-1, nitrocefin hydrolysis, epi-absorbance fluorescence. inhibition, % at 5.6 µM. 290,000 tested, 0.45% active. AID 1556;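 active = inhibition above the mean plus 3 SD of all compounds in the same screening run, cut at about 4.5% in these data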;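 also: 0% = IMP-1 with DMSO and 100% = DMSO wells lacking enzyme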
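System – purified recombinant IMP-1 beta-lactamase · Input – IMP-1 dispensed at 0.2 nM · Timing – 15 min preincubation plus 25 min reaction at 25 °C · Signal – Epi-absorbance fluorescence, 480 nm excitation, 530 nm emission · Measure – percent IMP-1 inhibition derived from blank-referenced optical density · Controls – Enzyme-plus-DMSO low control, enzyme-free DMSO high control · Replication – singlicate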
MEKK3 PB1 HTS = MEKK3-MEK5 PB1 interaction, increase or decrease; bead-based flow cytometry, Alexa488-MEK5 binding to MEKK3; actives lie on both sides; 0 = blocked by unlabeled MEK5, 100 = vehicle; binding response (% of control), % at 10 µM; AID 1529; 290,000 tested, 1.4% active;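 active = binding response more than 3 SD above or below the average of its plate-row segment, actives on both sides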;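 also: Alexa488 bead fluorescence after subtracting the streptavidin-only scavenger bead signal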
Target sequence (Q99759 whole entry, looked up): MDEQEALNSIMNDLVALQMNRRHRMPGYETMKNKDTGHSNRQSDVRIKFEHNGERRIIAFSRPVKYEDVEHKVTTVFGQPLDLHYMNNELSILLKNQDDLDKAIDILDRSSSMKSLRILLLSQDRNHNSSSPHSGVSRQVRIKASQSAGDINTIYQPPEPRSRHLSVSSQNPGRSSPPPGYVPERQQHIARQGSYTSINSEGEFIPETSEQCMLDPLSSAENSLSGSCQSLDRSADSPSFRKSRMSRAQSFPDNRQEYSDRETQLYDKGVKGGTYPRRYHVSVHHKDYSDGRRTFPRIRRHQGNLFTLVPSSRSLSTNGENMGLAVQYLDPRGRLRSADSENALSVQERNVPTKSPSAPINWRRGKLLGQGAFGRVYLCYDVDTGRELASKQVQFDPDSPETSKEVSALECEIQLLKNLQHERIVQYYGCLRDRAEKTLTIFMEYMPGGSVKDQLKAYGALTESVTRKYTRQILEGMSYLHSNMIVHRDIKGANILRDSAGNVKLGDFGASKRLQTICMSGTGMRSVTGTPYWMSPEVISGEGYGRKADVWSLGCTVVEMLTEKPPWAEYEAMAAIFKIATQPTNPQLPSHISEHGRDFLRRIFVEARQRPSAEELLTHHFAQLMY
VIM-2 inhibitor = inhibitors of Pseudomonas aeruginosa VIM-2 metallo-beta-lactamase; purified VIM-2, nitrocefin hydrolysis, epi-absorbance fluorescence; 290,000 tested, 0.89% active; inhibition, % at 5.6 µM;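 active = inhibition above the mean of all tested compounds plus 3 SD, cutoff set per screening run, cut at about 7.5% in these data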;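 also: red hydrolysis product quenches plate fluorescence so inhibitors raise well fluorescence; 0% = enzyme with DMSO and 100% = DMSO without enzyme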
MEKK2mut PB1 HTS = signal of MEK5 binding to mutant human MEKK2 PB1 domain. AID 1530. percent response, % at 10 µM. 290,000 tested, 0.35% active. bead flow cytometry, Alexa488-MEK5 binding to MEKK2 mutant; in the data active = percent response above about 24%, passing the limit was not always enough
An asterisk follows results filed as active; ? = inconclusive; · = no result given; [ ] = another dose, or the depositor's remark.

SMILES	MEKK2 WT-MEK5	IMP-1 inhibitor	MEKK3 PB1 HTS	VIM-2 inhibitor	MEKK2mut PB1 HTS
O=C(NCc1cn(-c2ccccc2)nc1-c1ccccc1)c1cccc([N+](=O)[O-])c1	114	-2	101	0	8
O=c1c2ccccc2ncn1-c1cccc(Cl)c1	102	36*	109	5	-2
CN(CCO)c1c2c(nc3cc(-c4cccc(F)c4)nn13)CCCC2	105	-3	104	-4	2
Oc1ccc(-c2c(C3=CCCCC3)sc3ccccc23)cc1	98	5.1*	101	0	-2
CCC1(C)CC(C(N)=S)CCO1 (stereo not drawn)	93	5.3*	97	-1	-10
COc1ccc(C2=[N+](C)CCn3cccc32)c(OC)c1	73	7.2*	83	3	-4
Cc1cc(C(=O)OCC(=O)Nc2ccccc2F)c(C)o1	118	-1	112	-1	9
Cc1occc1-c1nnc(SCC(=O)Nc2ccccc2)n1C	-13*	-2	92	-1	3
Cn1cc(/C=C2\SC(=S)N(NC(=O)c3ccccc3)C2=O)c2ccccc21	73	-3	96	-1	-4
COc1cccc(NC(=O)Nc2cc(C)on2)c1	105	-2	103	-1	3
CCCCNC(=O)CS(=O)Cc1nc(-c2cccs2)oc1C (stereo not drawn)	104	6.1*	105	-1	11
Cn1nc(-c2ccc(OCC(=O)NCC3CCCO3)cc2)c2ccccc2c1=O (stereo not drawn)	103	-3	105	11*	6
O=C(c1ccc(COc2ccc3c(c2)CCC3)o1)N1CCN(c2ccccc2)CC1	103	1	103	-1	2
CCCc1[nH][nH]c(=O)c1C(c1ccccc1)C(C#N)C#N (stereo not drawn)	?	3	?	9.1*	-21
Cc1cccc(C)c1Nc1nnc(SCC(=O)NCc2cccs2)s1	95	-2	95	0	-2
O=C(CSc1nnc2ccccn12)NNC(=O)c1ccc(F)cc1	93	-3	100	-3	-2
N#Cc1sc2nc3c(cc2c1N)CCCC3	101	17*	106	-1	-3
CCN(c1ccccc1)S(=O)(=O)c1ccc(C(=O)N(CCCN(C)C)c2nc3cc4c(cc3s2)OCO4)cc1	158*	-2	106	-2	25*
CC(O)c1nc2ccccc2n1CCCCOc1ccccc1 (stereo not drawn)	98	38*	108	6	-4
COc1cccc(C=Nc2cccc3c(=O)[nH][nH]c(=O)c23)c1O	93	0	102	-5	-2
CN(C)C1(CN=Cc2cc(Cl)cc([N+](=O)[O-])c2O)CCCCC1	97	5.7*	100	-4	2
COc1ccc(C(=O)N2CCC(C(=O)NCc3ccccn3)CC2)cc1	110	-3	106	1	2
Cc1c(OCC(=O)NCC(O)c2ccccc2)ccc2c3c(c(=O)oc12)CCCC3 (stereo not drawn)	101	-3	103	9.3*	11
C=CCCc1ccc(C#N)c(SCc2c(C(=O)OCC)c3cc(OC(C)=O)c(Br)cc3n2C)n1	81	-4	103	-2	17
O=C(C1CCC(CNS(=O)(=O)c2cccs2)CC1)N1CCN(c2ccc(F)cc2)CC1 (stereo not drawn)	94	-3	77*[inhibitor]	-2	-20
SMILES	MEKK2 WT-MEK5	IMP-1 inhibitor	MEKK3 PB1 HTS	VIM-2 inhibitor	MEKK2mut PB1 HTS
CCOc1cc(/C=C2\C(=N)N3N=C(CC)SC3=NC2=O)ccc1OCCOc1ccc(NC(C)=O)cc1	102	0	104	5	0
O=[N+]([O-])c1ccccc1/C=N/n1c(-c2ccccc2)n[nH]c1=S	103	-5	105	0	2
O=C1N=C(N2CCCCC2)S/C1=C\c1ccc(Br)cc1	103	4.7*	107	3	0
O=C(Nc1ccc2c(c1)OCCO2)c1cnc2n(c1=O)CCS2	111	-1	108	-3	3
COc1cccc(-c2csc(NC(=O)C3CC3)n2)c1	106	-2	109	0	2
COc1cccc(N2CCN(Cc3ncc(-c4ccccc4)o3)CC2)c1	102	-5	104	-2	2
Cc1c(O)c(CN(C)C)cc2c1oc(=O)c1ccccc12	100	-1	97	11*	-6
Cc1oc(-c2ccccc2Cl)nc1CS(=O)CC(=O)NCc1cccs1 (stereo not drawn)	98	-4	97	-4	2
CC(=O)c1cccc(Nc2cc(C)nc3ccc(C)cc23)c1	107	-5	95	9.8*	-17
CCn1c(=NC(=O)CN2C(=O)CCC2=O)sc2c(OC)ccc(OC)c21	107	4.6*	102	0	7
Cc1cc(Nc2ncc(Cl)cc2Cl)n(-c2ccccn2)n1	110	-3	104	0	7
CCCCc1cc(=O)oc2c(CN3CCCC3)c(O)ccc12	108	1	105	-1	1
COC(=O)C1CCN(C2=C(NS(=O)(=O)c3ccc(Cl)cc3)C(=O)c3ccccc3C2=O)CC1	66	-1	58	8.4*	-30
CCN(CC)C(=O)C1CCCN(Cc2nc(-c3cnccn3)no2)C1 (stereo not drawn)	107	-1	107	-3	11
Cc1nc2ccccc2c2oc(C(=O)N3CCCC(C)C3)cc12 (stereo not drawn)	98	-1	94	9.6*	-9
CCCc1[nH]nc2c1C(c1ccc(OCCN3CCOCC3)c(OCC)c1)C(C#N)=C(N)O2 (stereo not drawn)	93	-3	104	8.7*	-2
O=C(NC(=Nc1ccccc1)N1CCOCC1)Nc1ccccc1	91	-4	89	-4	-5
NC(=O)C1CCN(C(=O)Cc2ccc(-c3ccccc3)cc2)CC1	100	9.7*	101	-1	2
O=S(=O)(c1cccc(NC(=S)NCc2ccco2)c1)N1CCOCC1	96	-1	93	0	-1
CCC(c1nnc(SCC(=O)Nc2ccc(C(C)=O)cc2)n1C1CCCCC1)N(C)C (stereo not drawn)	96	-3	98	12*	-1
CC1=CC(C)(C)n2c(O)c(N=NC(N)=S)c3cccc1c32	108	-3	146*	1	0
Cc1nn(C)cc1-c1n[nH]c(=S)n1-c1ccc(Cl)cc1	106	-3	108	9.2*	2
CCN1CCN(c2nc3ccccc3n3cnnc23)CC1	101	-1	101	1	-3
COc1ccccc1-c1n[nH]c(=S)n1-c1ccccc1	101	-3	106	8.9*	5
COc1ccc2c(c1OC)c(=O)n1c3ccc(OC(C)C(=O)NCCCN4CCOCC4)cc3c3ccnc2c31 (stereo not drawn)	102	-2	99	11*	3
S=C(Nc1ccc(Cl)cc1)c1nc2ccccc2[nH]1	110	-2	128*	-1	0
CC1=C([N+](=O)[O-])C(c2ccc3c(c2)OCO3)N(C)C(=O)N1C (stereo not drawn)	100	-3	104	-4	1
C/C=C\C=C/C(=O)Nc1cccc(C2=NOC3(C2)C[C@@H](C(N)=O)N(C(=O)c2ccccc2)C3)c1 (stereo partly drawn)	102	·	93	·	1
COc1cc(OC)c(NC(=S)NCc2ccccc2)cc1Cl	99	-2	105	-3	8

Screening data (PubChem BioAssay)
